Results on seven compounds are retold here after PubChem BioAssay.

Assay [1] is described as follows: inhibitors of TNFa-induced NFkB p65 translocation, primary screen, imaging, HUVEC, MLSMR starter and 10KST1 sets (AID 438;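 active means inhibition above 20% together with a positive visual image hit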;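 further: compound added about 3h40 before a 20 min TNFalpha stimulation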;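 on inhibition: signal is the nuclear over cytoplasmic p65 intensity ratio per well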). To be noted: HUVEC TNFa-induced p65 nuclear translocation; cell count: measured here: nuclei count (cytotoxicity indicator), at 2.08 µM; inhibition: at 2 µM, stronger effect = higher value, 0% TNFa-plus-vehicle, 100% no-TNFa wells.
A short description of assay [2]: endothelial E-selectin expression blockers – imaging, HUVEC, immunofluorescence, MLSMR starter and 10KST1 sets, primary screen (AID 487;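 active means visually confirmed hit in the image check and inhibition above 20%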;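 on inhibition: signal is fraction of cell area covered by stained E-selectin grains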;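 on nuclei count: 100% = median nuclei count of all wells on the same plate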). To be noted: HUVEC TNFalpha-induced E-selectin immunofluorescence imaging, at 2 µM; inhibition: stronger effect = higher value; nuclei count: measured here: cell number, toxicity.
Assay [3] in a line: Primary imaging screen for DUSP6 inhibitors that restore phospho-Erk in transfected HeLa cells, chemical complementation (AID 609;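 active means compounds giving at least 50% inhibition in the cell-based MKP-3 phosphatase rescue imaging test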;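 on inhibition: phospho-Erk level distribution per well compared with pooled transfected vehicle control wells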). As to conditions: HeLa MKP-3 transfected, phospho-Erk imaging KS statistic, at 10 µM, cells stimulated with TPA for 15 min.
The target of assay [4] is Dual specificity protein phosphatase 6 (Homo sapiens) (UniProt Q16828). The description is as above. To be noted: HeLa MKP-3 transfected, phospho-Erk imaging KS statistic; at 10 µM; stronger effect = higher value; cells stimulated with TPA for 15 min.
Chain of Dual specificity protein phosphatase 6 (Homo sapiens) (Q16828 whole entry, looked up): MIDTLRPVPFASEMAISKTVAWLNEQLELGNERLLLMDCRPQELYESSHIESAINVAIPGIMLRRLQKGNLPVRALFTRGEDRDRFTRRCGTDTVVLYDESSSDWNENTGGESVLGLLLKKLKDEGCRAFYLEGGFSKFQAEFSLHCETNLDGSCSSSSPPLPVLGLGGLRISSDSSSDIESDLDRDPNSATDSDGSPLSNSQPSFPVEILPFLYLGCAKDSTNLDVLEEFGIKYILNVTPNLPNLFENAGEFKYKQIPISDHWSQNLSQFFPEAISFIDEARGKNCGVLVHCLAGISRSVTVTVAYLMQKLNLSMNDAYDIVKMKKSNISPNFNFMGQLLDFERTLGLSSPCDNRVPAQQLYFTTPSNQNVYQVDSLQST
The target in assay [5] is Voltage-gated potassium channel subunit beta-2 (Rattus norvegicus) (UniProt P62483). In words: inhibitors of rat Kvbeta2 reductase activity – biochemical, NADPH fluorescence, primary screen (AID 622;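 active means fluorescence slope higher than the sample average by over 3 SD, cut at about -0.22 in these data, passing the limit was not always enough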;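 further: slope of raw intensity against log time taken from 70 to 1610 s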). As to conditions: recombinant KvBeta, 4-cyanobenzaldehyde reduction, at 10 µM, stronger effect = higher value.
Chain of Voltage-gated potassium channel subunit beta-2 (Rattus norvegicus) (P62483 whole entry, looked up): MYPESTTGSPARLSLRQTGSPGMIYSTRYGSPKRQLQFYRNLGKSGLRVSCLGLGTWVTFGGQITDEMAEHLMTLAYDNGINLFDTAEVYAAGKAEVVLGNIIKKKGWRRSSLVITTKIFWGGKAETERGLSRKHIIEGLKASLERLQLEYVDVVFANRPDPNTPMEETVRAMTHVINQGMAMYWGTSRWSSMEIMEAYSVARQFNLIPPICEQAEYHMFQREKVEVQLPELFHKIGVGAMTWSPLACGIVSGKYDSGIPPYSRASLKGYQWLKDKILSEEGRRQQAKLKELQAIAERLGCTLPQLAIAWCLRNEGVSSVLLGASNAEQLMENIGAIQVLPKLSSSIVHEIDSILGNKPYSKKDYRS
Assay [6] has the same target. In words: enhancers of rat Kvbeta2 NADPH turnover – biochemical, NADPH fluorescence, primary screen (AID 623;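 active means NADPH fluorescence slope more negative than the mean of all samples by about 3 SD, 99.7% confidence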;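 further: fluorescence intensity change per second fitted from 20 to 320 s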). To be noted: Recombinant KvBeta, NADPH fluorescence decrease slope, 10 min; at 10 µM; stronger effect = lower value.
Assay [7] deals with Muscarinic acetylcholine receptor M4 (Homo sapiens) (UniProt P08173). In words: M4-linked GIRK flux change, two-sided – cell-based, HEK293 M4/GIRK, thallium flux, BTC-AM, M4 allosteric agonist project, primary screen (AID 625;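 active means fluorescence slope after compound addition differing from the mean of all tested samples at 99.7% confidence, mostly higher but some lower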;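 further: thallium influx through GIRK channels coupled to M4 in HEK293 cells with BTC-AM dye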). As to conditions: at 10 µM, actives lie on both sides. In outline: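 System: HEK293 cells with M4 receptor and GIRK channels | Incubation: Cells overnight at 37 °C, BTC-AM loading 1 h, reads 2 min total | Technique: Kinetic BTC-AM fluorescence sampled at 1 Hz, 10 s pre-addition baseline | Measure: Post-addition slope, 15–24 s, of baseline-normalized fluorescence | Control set: Carbachol positive, DMSO negative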
Chain of Muscarinic acetylcholine receptor M4 (Homo sapiens) (P08173 whole entry, looked up): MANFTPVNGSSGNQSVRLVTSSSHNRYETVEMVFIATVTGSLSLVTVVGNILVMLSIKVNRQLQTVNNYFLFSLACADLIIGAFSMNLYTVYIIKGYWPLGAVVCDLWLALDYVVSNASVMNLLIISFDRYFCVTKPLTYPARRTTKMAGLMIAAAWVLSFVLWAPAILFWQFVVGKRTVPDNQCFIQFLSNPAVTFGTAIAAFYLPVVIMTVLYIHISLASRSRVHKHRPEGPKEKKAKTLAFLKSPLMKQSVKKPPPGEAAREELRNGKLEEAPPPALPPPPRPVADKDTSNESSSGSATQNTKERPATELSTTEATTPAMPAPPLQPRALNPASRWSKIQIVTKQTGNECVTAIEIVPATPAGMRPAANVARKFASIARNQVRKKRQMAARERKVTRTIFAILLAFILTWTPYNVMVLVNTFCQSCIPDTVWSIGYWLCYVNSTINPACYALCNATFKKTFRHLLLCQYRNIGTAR

Assay [8] is described as follows: inhibitors of larval lipid processing in zebrafish, primary screen, whole organism, PED6 fluorescence, gall bladder and intestine (AID 686).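 Further: larvae 5 to 7 days old with five fish per well; signal comes from phospholipase A2 cleavage of quenched PED6 carried via bile; overnight exposure to compound and PED6 before scoring.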 To be noted: Zebrafish larvae PED6 lipid processing, fluorescence scoring; screened at 20 µM (by protocol). Put shortly:
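Test system – live zebrafish larvae aged 5-7 days, whole organism · Buffer or medium – E3 fish medium · Reagent – quenched phospholipase substrate PED6, 100 nM final, ingested by larvae · Doses – 20 µM single dose · Incubation – overnight compound and PED6 incubation · Technique – visual fluorescence microscopy scoring of gall bladder, gut · Read-out basis – visual per-well fluorescence inhibition score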

The nature of assay [9]: loss of swimming-algae plug formation – whole organism, Chlamydomonas reinhardtii, WT vs cilia-less mutant, absorbance, 96-well, primary screen (AID 463189;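 active means inhibition at or above 50% relative to wild type and mutant plate controls; inactive means inhibition below 50%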;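 further: 0% = wild type cc124 cells in DMSO and 100% = ciliumless bld1 mutant cells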). As to conditions: Chlamydomonas reinhardtii gravitaxis, OD600 absorbance, 2 days; at 10 µM; stronger effect = higher value.
Where [10] appears, read: measured here: cell density z-score.
Setting [11] is: measured here: nuclear c-Myc green intensity z-score.
The mark [12] stands for this setting: measured here: nuclear pErk red intensity z-score, stronger effect = higher value.

Each structure is given as a SMILES string. Active and inactive are the calls of the source.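 How the source made its calls, unless noted: active means a full or partial loss of lipid-probe fluorescence in the fish gall bladder, intestine or both, judged by eye; inactive means no fluorescence loss, or compound toxic to the fish.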

Regarding `COc1cccc(Cn2c(NCc3ccccn3)nc3c2c(=O)n(C)c(=O)n3C)c1`, the cell count in assay [1] was found to be 694. Also, the inhibition in assay [1] is -20.9% (inactive); in [2], -199% (inactive); in assay [4], 17.8% (inactive); in [9], 4.17% (inactive). In [2], this compound came in with a nuclei count of 189%. In addition, the z-score was 0.955 in assay [3] (setting [10]), -1.34 in [3] (setting [11]) and -0.0315 in assay [3] (setting [12]). The fluorescence slope in assay [5] is -0.5 (inactive); in assay [7], 0.00592 (inactive). Also, the NADPH fluorescence slope in assay [6] was -7.9e-05 (inactive). The outcome in assay [8] was inactive.
As to `Cc1cc(=O)oc(C)c1C(=O)NC1CC(C)(C)NC(C)(C)C1`, in assay [1], the cell count came to 688. Besides, the inhibition in assay [1] is -8.3% (inactive); in assay [2], -70.2% (inactive); in assay [4], -10.1% (inactive); in [9] it was 6.56% (inactive). In assay [2], the nuclei count turned out to be 160%. Besides, the z-score was -0.541 in assay [3] (setting [10]), 0.659 in assay [3] (setting [11]) and 0.228 in assay [3] (setting [12]). Also, the figures for the fluorescence slope in assay [5] and in assay [7] were -0.463 (inactive) and 0.00552 (inactive), respectively. The NADPH fluorescence slope in assay [6] is -1.7e-05 (inactive). Also, the outcome in [8] was inactive.
As for `CCOC(=O)c1[nH]c2ccc(F)cc2c1N=C(C)N(CC)CC`, in assay [1], the cell count turned out to be 621. Moreover, the inhibition in assay [1] is -7.1% (inactive); in assay [2] it was -132% (inactive); in assay [4], 1.9e-07% (inactive); in assay [9], -19.6% (inactive). In assay [2], the nuclei count stood at 100%. Further, the z-score in assay [3] (setting [10]) was -2.41; in [3] (setting [11]) it was 0.938; in assay [3] (setting [12]), -0.403. Further, the fluorescence slope in assay [5] was -0.497 (inactive); in assay [7], 0.00509 (inactive). Also, the NADPH fluorescence slope in assay [6] is -8.7e-05 (inactive). Also, the call in [8] was inactive.
For `Cc1ccc(Cn2ncc3c(N4CCOCC4)ncnc32)cc1`, the cell count in [1] was 551. Also, the inhibition in assay [1] was -1.3% (inactive); in assay [2] it was -9.4% (inactive); in [4] it was 7.93% (inactive); in assay [9], -4.03% (inactive). In assay [2], this compound registered a nuclei count of 152%. Further, the z-score in [3] (setting [10]) was 0.711; in [3] (setting [11]), -0.178; in assay [3] (setting [12]), 0.142. In addition, the fluorescence slope was -0.363 (inactive) in assay [5] and 0.00641 (inactive) in assay [7]. Also, the NADPH fluorescence slope in [6] was -3.8e-05 (inactive). The compound was classed as inactive in assay [8].
With `CCCCCOC(=O)Cc1c(C)nc(-c2ccccc2)[nH]c1=O`, the cell count in assay [1] amounted to 373. For the same compound, the inhibition was -0.5% (inactive) in assay [1], -157% (inactive) in assay [2], 30.7% (inactive) in assay [4] and 32% (inactive) in assay [9]. The compound further had a nuclei count in [2] of 157%. The z-score in assay [3] (setting [10]) was 1.82; in [3] (setting [11]), -0.595; in assay [3] (setting [12]), -0.463. Moreover, the fluorescence slope was -0.474 (inactive) in [5] and 0.00469 (inactive) in assay [7]. The NADPH fluorescence slope in [6] is -7.9e-05 (inactive). Moreover, the result in assay [8] was inactive.
For the compound `Cc1c2c([n+]3n1CCC3)CC(C)(C)CC2=O`, the cell count in [1] came out at 617. The inhibition was 10.2% (inactive) in [1], -23.3% (inactive) in assay [2], -7.67% (inactive) in [4] and -11.5% (inactive) in assay [9]. In assay [2], this compound returned a nuclei count of 121%. Also, the z-score was -0.832 in [3] (setting [10]), 1.36 in [3] (setting [11]) and 0.404 in assay [3] (setting [12]). In addition, the fluorescence slope was -0.443 (inactive) in [5] and 0.00512 (inactive) in assay [7]. Further, the NADPH fluorescence slope in [6] was -3.2e-05 (inactive). Further, in assay [8], the compound was called inactive.
In the case of `Cc1ccc(S(=O)(=O)NC(=O)Nc2ncc3c(n2)CC(c2ccco2)CC3=O)cc1` (stereo unspecified), in [1], the cell count stood at 662. Moreover, the inhibition in assay [1] is -3.8% (inactive); in assay [2], 45.8% (inactive); in assay [4], 22.1% (inactive); in assay [9], -13.7% (inactive). In addition, in assay [2], the nuclei count was 89.6%. Moreover, the figures for the z-score in assay [3] (setting [10]), in [3] (setting [11]) and in assay [3] (setting [12]) were 1.23, -1.12 and -0.985, respectively. Further, the fluorescence slope in assay [5] was -0.51 (inactive); in assay [7], 0.00507 (inactive). Moreover, in assay [6], the NADPH fluorescence slope was -2.8e-05 (inactive). Besides, the result in assay [8] was inactive.

As usually defined, the inhibition is the change of the read-out against control, counted positive when it falls.
